From ChEMBL document CHEMBL1129543, “Synthesis and evaluation of N-(phenylacetyl)trifluoromethanesulfonamides as anticonvulsant agents” (J Med Chem, 1996)
Active and inactive are the calls of the source. The calls are words filed in the database; no cut-off is given here.

How the values were obtained:
[1] = system: Rattus norvegicus; experiment: Median Effective dose was evaluated by Subcutaneous pentylenetetrazole seizure test in Rats by oral administration; type: functional
[2] = system: Rattus norvegicus; experiment: Median Effective dose was evaluated by Maximal electroshock seizure (MES) test in Rats by oral administration; type: functional
[3] = system: Mus musculus; experiment: Median effective dose was evaluated by Maximal electroshock seizure test through intraperitoneal administration; type: functional; conditions: ip
In short: (§1)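 Phase II in mice, ip dosing in 30% PEG 400. Groups of 6-12 mice per dose until at least three points fall in 10-90% protection. […] MES: 50 mA, 0.2 s corneal. scMet: pentylenetetrazol 85 mg/kg sc.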

[4] = system: Rattus norvegicus; experiment: Time to peak effect in Rats was evaluated by Neurologic toxicity (rotarod test) in hours by oral administration; type: functional
[5] = system: Mus musculus; experiment: Time to peak effect in mice was evaluated by Neurologic toxicity (rotarod test) in hours by oral administration; type: functional
In short: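 Oral dosing in mice in 30% PEG 400 (0.01 mL/g). Neurologic deficit was scored by the rotorod ataxia test, and the time of peak effect was given in hours.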

[6] = organism: Mus musculus; experiment: Time to peak toxicity was evaluated by Maximal electroshock seizure test in hours; type: functional
[7] = system: Mus musculus; experiment: Time to peak effect in mice was evaluated by Subcutaneous pentylenetetrazole seizure test in hours by oral administration; type: functional
In short: (§2)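 Oral dosing in 30% PEG 400: phase IV in mice (0.01 mL/g), phase VI in Sprague-Dawley rats (0.004 mL/g). ED50/TD50 found as in phase II, at the stated time of peak effect. MES current 50 mA in mice, 150 mA in rats. PTZ sc 85 mg/kg in mice, 70 mg/kg in rats. Toxicity by rotorod in mice; positional sense, gait and stance in rats. PI = TD50/ED50.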

[8] = system: Mus musculus; experiment: Median lethal dose was evaluated by mortality after 24 hr through ip injection administration; type: functional
In short: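 Mice were dosed ip in 30% PEG 400. Mortality was scored 24 h after injection in groups of eight. The 24-h LD₅₀ was derived as for the ED₅₀/TD₅₀, with 95% confidence intervals.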

[9] = system: Mus musculus; experiment: Median effective dose was evaluated by subcutaneous pentylenetetrazole seizure test through intraperitoneal administration; type: functional; in short: as §1
[10] = system: Mus musculus; experiment: Median Effective dose was evaluated by Maximal electroshock seizure (MES) test in mice by oral administration; type: functional
[11] = system: Mus musculus; experiment: Median Effective dose was evaluated by Subcutaneous pentylenetetrazole seizure test in mice by oral administration; type: functional
[12] = system: Mus musculus; experiment: Inhibition of seizures induced in mice by a convulsant dose of bicuculline through ip administration; type: functional
In short: (§3)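 Phase V differentiation in mice: test drug given ip at time of peak therapeutic effect, then the CD₉₇ of each convulsant (picrotoxin, bicuculline, strychnine) given ip as a 0.5% solution; observation 30 min for bicuculline and strychnine, 45 min for picrotoxin. Drug in 30% PEG 400, 0.01 mL/g. ED₅₀ with 95% confidence intervals from ≥3 points in the 10-90% protection range, groups of 6-12 mice.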

[13] = system: Rattus norvegicus; experiment: Time to peak effect in Rats was evaluated by Subcutaneous pentylenetetrazole seizure test in hours by oral administration; type: functional; in short: as §2
[14] = system: Mus musculus; experiment: Time to peak effect in mice was evaluated by Maximal electroshock seizure (MES) test in hours by oral administration; type: functional; in short: as §2
[15] = system: Rattus norvegicus; experiment: Time to peak effect in Rats was evaluated by Maximal electroshock seizure (MES) test in hours by oral administration; type: functional; in short: as §2
[16] = organism: Mus musculus; experiment: Time to peak activity was evaluated by Maximal electroshock seizure test in hours; type: functional
[17] = system: Mus musculus; experiment: Inhibition of seizures induced in mice by a convulsant dose of strychnine through ip administration; type: functional; in short: as §3
[18] = system: Mus musculus; experiment: Median toxic dose was evaluated by […] through intraperitoneal administration; type: functional
[19] = organism: Mus musculus; experiment: Median hypnotic dose was evaluated by loss of righting reflex; type: functional
[20] = system: Rattus norvegicus; experiment: […] was evaluated by Neurologic toxicity (rotarod test) in Rats by oral administration; type: functional
[21] = system: Mus musculus; experiment: Inhibition of picrotoxin-induced seizures in mice by ip administration; type: functional; in short: as §3
[22] = system: Mus musculus; experiment: Anti-seizure activity was evaluated by Neurologic toxicity (rotarod test) at dose 300 mg/kg after 0.5 hours; ++ denotes antiseizure activity; type: functional, organism-based; parameters: dose 300 mg/kg
In short: (§4)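 Phase I neurotoxicity in mice by rotorod ataxia test. Compound given ip at 30, 100, 300 or 600 mg/kg in 30% PEG 400, read 0.5 h and 4 h after. Scored ++++ to + for toxicity at 30 to 600 mg/kg; - means no toxicity.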

[23] = system: Mus musculus; experiment: Anti-seizure activity was evaluated by Subcutaneous pentylenetetrazole seizure test at dose 300 mg/kg after 0.5 hours; ++ denotes antiseizure activity; type: functional, organism-based; parameters: dose 300 mg/kg
In short: (§5)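 Phase I screen in mice: ip dosing at 30, 100, 300 and 600 mg/kg in 30% PEG 400, read 0.5 h and 4 h after. Pentylenetetrazol given sc at CD97 (85 mg/kg). Protection means no clonic spasm of at least 5 s over 30 min. Scored ++++ to + for 30 to 600 mg/kg.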

[24] = system: Mus musculus; experiment: Anti-seizure activity was evaluated by Neurologic toxicity (rotarod test) at dose 600 mg/kg after 4.0 hours; + denotes neurotoxicity; type: functional, organism-based; parameters: dose 600 mg/kg; in short: as §4
[25] = organism: Rattus norvegicus; experiment: Protective index (TD50/ED50) was determined against scMet induced seizure in rat.; type: functional
In short: as §2, with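 “rats.” for “rats. PTZ sc 85 mg/kg in mice, 70 mg/kg in rats.”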

[26] = system: Mus musculus; experiment: Anti-seizure activity was evaluated by Maximal electroshock seizure (MES) test at dose 100 mg/kg after 0.5 hours; +++ denotes antiseizure activity; type: functional, organism-based; parameters: dose 100 mg/kg
In short: (§6)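 Phase I screen in mice: ip injection at 30, 100, 300 and 600 mg/kg in 30% PEG 400 (0.01 mL/g). Test run 0.5 h and 4 h after dosing. 60-Hz AC, 50 mA, via corneal electrodes for 0.2 s. Protection means abolition of hind-leg tonic extension. Scored ++++ to + for activity at 30 to 600 mg/kg.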

[27] = organism: Rattus norvegicus; experiment: Protective index (TD50/ED50) was determined against MES induced seizure in rat.; type: functional
In short: as §2, with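 “rats.” for “rats. PTZ sc 85 mg/kg in mice, 70 mg/kg in rats.”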

[28] = system: Mus musculus; experiment: Inhibition of seizures induced in mice by a convulsant dose of strychnine through ip administration; f=No protection up to 100 mg/kg; type: functional, organism-based; parameters: dose 100 mg/kg
In short: (§7)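 Convulsant (bicuculline, picrotoxin, strychnine or PTZ) given at CD97 as a 0.5% solution. Observed 30 min (45 min for picrotoxin). PI uses ip mouse TD50.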

[29] = system: Rattus norvegicus; experiment: […] was evaluated by […] by oral administration up to 3000 mg/kg; type: functional, organism-based; parameters: dose 3000 mg/kg
[30] = system: Mus musculus; experiment: Inhibition of picrotoxin-induced seizures in mice by ip administration at 55-100 mg/kg (g= Maximum 62.5% protection); type: functional, organism-based; in short: as §3
[31] = system: Rattus norvegicus; experiment: Median Effective dose was evaluated by Subcutaneous pentylenetetrazole seizure test in Rats by oral administration up to 800 mg/kg;d= no protection; type: functional, organism-based; parameters: dose 800 mg/kg; in short: as §2
[32] = system: Mus musculus; experiment: […] was evaluated by Neurologic toxicity (rotarod test) in mice by oral administration; type: functional; in short: as §2
[33] = system: Mus musculus; experiment: Inhibition of seizures induced in mice by a convulsant dose of up to 100 mg/kg; type: functional, organism-based; parameters: dose 100 mg/kg; in short: as §7
[34] = system: Mus musculus; experiment: Median effective dose was evaluated by subcutaneous pentylenetetrazole seizure test through up to 300 mg/kg; g=no protection up to 33 mg/kg; type: functional, organism-based
[35] = system: Mus musculus; experiment: Median Effective dose was evaluated by Subcutaneous pentylenetetrazole seizure test in mice by oral administration; c=No protection up to 300 mg/kg; type: functional, organism-based; parameters: dose 300 mg/kg; in short: as §2
[36] = system: Mus musculus; experiment: Anti-seizure activity was evaluated by Subcutaneous pentylenetetrazole seizure test at dose 300 mg/kg after 4.0 hours; ++ denotes antiseizure activity; type: functional, organism-based; parameters: dose 300 mg/kg; in short: as §5
[37] = system: Mus musculus; experiment: Anti-seizure activity was evaluated by Maximal electroshock seizure (MES) test at dose 100 mg/kg after 4.0 hours; +++ denotes antiseizure activity; type: functional, organism-based; parameters: dose 100 mg/kg; in short: as §6
[38] = system: Mus musculus; experiment: Anti-seizure activity was evaluated by Neurologic toxicity (rotarod test) at dose 600 mg/kg after 0.5 hours; + denotes neurotoxicity; type: functional, organism-based; parameters: dose 600 mg/kg; in short: as §4

SMILES	ED50 [1] [mg/kg]	ED50 [2] [mg/kg]	ED50 [3] [mg/kg]	TPE [4] [h]	TPE [5] [h]	TPE [6]	TPE [7] [h]	LD50 [8] [mg/kg]	ED50 [9] [mg/kg]	ED50 [10] [mg/kg]	ED50 [11] [mg/kg]	ED50 [12] [mg/kg]	TPE [13] [h]	TPE [14] [h]	TPE [15] [h]	TPE [16]	ED50 [17] [mg/kg]	TD50 [18] [mg/kg]	HD50 [19] [mg/kg]	Activity [23]	other results
CCC1(c2ccccc2)C(=O)NC(=O)NC1=O [PHENOBARBITAL]	12	9.1	22	0.5	2	0.5	2	265	13	20	13	38	5	2	5	1	28	69	135		TD50 [20]: 61 mg/kg; ED50 [21]: 95 mg/kg
O=C(Cc1ccc([N+](=O)[O-])cc1)NS(=O)(=O)C(F)(F)F			12			6			20							4		482		Antiseizure activity	Activity [22]: Antiseizure activity; Activity [24]: Antiseizure activity; PI [25]: 24; Activity [26]: Antiseizure activity; PI [27]: 39
O=C1NC(=O)C(c2ccccc2)(c2ccccc2)N1 [PHENYTOIN]		30		0.5	2	2	2	230		9			4	2	4	2			178		ED50 [28]: inactive; TD50 [29]: inactive; ED50 [30]: Active; ED50 [31]: inactive; TD50 [32]: 87 mg/kg; ED50 [33]: inactive; ED50 [34]: inactive; ED50 [35]: inactive
COc1cccc(CC(=O)NS(=O)(=O)C(F)(F)F)c1			19			2			77							2		325		Antiseizure activity	Activity [36]: Antiseizure activity; Activity [24]: Antiseizure activity; PI [25]: 4.2; Activity [26]: Antiseizure activity; Activity [37]: Antiseizure activity; PI [27]: 17; Activity [38]: Antiseizure activity
CCCC(CCC)C(=O)O [VALPROIC ACID]	180			1	2	0.25	1		149		388	360	0.5	1	0.5	0.25	387		885		
